This note sets out measurements from article PMC4371900 (International Journal of Nanomedicine, 2015).

Series [1] relates to genotype 1b Con1 HCV sub-genomic replicon (Huh 5-2 cells). Put plainly: Antiviral assay with Huh 5-2 cells. The series is classed as cell-based, hepatitis C virus.
A short description of series [2]: Cytostatic assay. It is filed as cell-based. Particulars: human, Huh 5-2 cells. A digest of the protocol:
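Huh 7 cells carrying subgenomic HCV replicon (Huh 5-2) were seeded at 5·10^3 cells/well in complete DMEM with G418. After 24 h, serial dilutions of test compound (free or γ-CD complex) were added in complete DMEM without G418. Cells proliferated 3 days at 37°C. Cell number was read by CellTiter 96 AQueous One.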

Consider `OC[C@H]1O[C@@H]2O[C@H]3[C@H](O)[C@@H](O)[C@@H](O[C@H]4[C@H](O)[C@@H](O)[C@@H](O[C@H]5[C@H](O)[C@@H](O)[C@@H](O[C@H]6[C@H](O)[C@@H](O)[C@@H](O[C@H]7[C@H](O)[C@@H](O)[C@@H](O[C@H]8[C@H](O)[C@@H](O)[C@@H](O[C@H]9[C@H](O)[C@@H](O)[C@@H](O[C@H]1[C@H](O)[C@H]2O)O[C@@H]9CO)O[C@@H]8CO)O[C@@H]7CO)O[C@@H]6CO)O[C@@H]5CO)O[C@@H]4CO)O[C@@H]3CO` [γ-CD, γ-cyclodextrin], for which, in series [1] (control tests with compound-free γ-CD (data not shown)), the luminescence is on record as 100%. In addition, the “antiviral activity in cell assays” value in series [1] (delivered alone, free in solution) was “did not show antiviral activity”. Moreover, the viability at 3 days in series [2] came to 100%.
